Experimental data collected from several papers.
Compare with care: the assays were run in different laboratories.
Target: Serine/threonine-protein kinase 4 (STK4, Homo sapiens, UniProt Q13043)
Residues used in one study (Q13043 1-487): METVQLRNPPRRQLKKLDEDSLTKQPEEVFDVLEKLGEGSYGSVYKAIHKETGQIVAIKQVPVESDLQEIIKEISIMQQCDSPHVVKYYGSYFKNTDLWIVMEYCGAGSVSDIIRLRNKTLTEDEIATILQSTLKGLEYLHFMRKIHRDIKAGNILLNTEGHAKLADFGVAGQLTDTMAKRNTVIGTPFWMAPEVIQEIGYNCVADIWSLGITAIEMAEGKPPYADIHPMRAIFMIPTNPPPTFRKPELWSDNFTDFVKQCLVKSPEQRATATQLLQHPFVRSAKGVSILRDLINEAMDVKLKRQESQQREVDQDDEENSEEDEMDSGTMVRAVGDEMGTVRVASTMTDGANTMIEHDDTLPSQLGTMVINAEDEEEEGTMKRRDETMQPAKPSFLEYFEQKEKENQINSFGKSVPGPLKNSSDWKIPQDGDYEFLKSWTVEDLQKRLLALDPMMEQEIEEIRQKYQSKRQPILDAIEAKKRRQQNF

The remaining signal of `C1=C/COCc2cc(ccc2OCCN2CCCC2)Nc2nccc(n2)-c2cccc(c2)COC/1` is reported as 100% (cell-free assay; 0.1 µM).
The remaining binding of `COc1ccc2oc(-c3ccc4nc(N)oc4c3)c/c(=N\c3ccccc3NC(=O)CCN)c2c1` is reported as 111% (binding; 1 µM).
With `CN1CCN(C(=O)c2ccc(NC(=O)Nc3ccc(N(C)c4ccnc(Nc5ccc(CS(C)(=O)=O)cc5)n4)cc3)cc2)CC1` the remaining binding was 96% (binding; competition with immobilised ligand; 1 µM).
With `C#Cc1cc(-c2cc(Nc3nc(N[C@@H](C)c4ccc(F)cn4)ncc3Cl)n[nH]2)ccc1C=O` the inhibition was 54.5% (enzyme activity; inhibitor; 0.2 µM).
`C=CC(=O)N1CCC([C@@H]2CCNc3c(C(N)=O)c(-c4ccc(Oc5ccccc5)cc4)nn32)CC1` has an inhibition of 0% (enzyme activity; inhibitor; 1 µM).
`COc1ccc2[nH]c3c4[nH]c5ccc(OC)cc5c4c4c(c3c2c1)C(=O)NC4=O` has a remaining binding of 100% (binding; competition with immobilised ligand; 1 µM).
The remaining binding of `CCCCC(=O)Nc1ccc(-c2ccc3ncn(CCC)c(=O)c3c2)cn1` is reported as 95% (binding; competition with immobilised ligand; 0.5 µM).
The inhibition of `CO[C@@H]1[C@H](N(C)C(=O)c2ccccc2)C[C@H]2O[C@]1(C)n1c3ccccc3c3c4c(c5c6ccccc6n2c5c31)C(=O)NC4` is reported as 78% (enzyme activity; inhibitor; 1 µM).
With `Cc1cc(O)c(-c2ccc([C@@H](C)CN(C)C)cc2)c2c1[nH]c(=O)c1sccc12` the inhibition was -0.517% (enzyme activity; inhibitor; 0.1 µM).
